ABHD4 inh = inhibitors of mouse ABHD4; Q8VD66; purified mABHD4, FP-Rh probe fluorescence polarization; inhibition, % at 8.92 µM; actives 0.54% (n = 370,000); AID 720543;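 active = inhibition exceeding the mean over every tested compound plus 3 SD, cut at about 30% in these data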;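 also: 0% = plate median of compound wells and 100% = S159A mutant with DMSO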
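Doses – 8.92 µM, single dose · Material – wild-type mouse ABHD4 protein · Replication – single well per compound (singlicate) · Measure – percent inhibition of probe binding, normalized to plate controls · Schedule – 45 min compound pre-incubation plus 60 min probe step, 25 °C · Detection – fluorescence polarization with parallel and perpendicular emission, 525/598 nm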
LEDGF integ inh = blocks HIV-1 LEDGF/p75-dependent DNA integration. inhibition, % at 3.7 µM. TR-FRET IN-LEDGF/p75 DNA integration, Eu/Cy5. actives 0.64% (n = 370,000). AID 743269;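 active = inhibition above the screen-wide mean plus 3 SD, cut at about 13% in these data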;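 also: signal is the Cy5 over europium emission ratio at 671 and 618 nm; 0% = plate median of compound wells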
HTRA1 inh = HTRA1 (human) protease inhibition; AID 504803; actives 0.5% (n = 340,000); Q92743; inhibition, % at 5.96 µM; recombinant HTRA1, FP-rhodamine activity-based probe, fluorescence polarization; in the data active = inhibition above about 36%;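 also: 0% = enzyme with DMSO and 100% = wells lacking enzyme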
DAGLB inh = diacylglycerol lipase beta (human) inhibition. Q8NCG7. HEK293T DAGLB membrane lysate, EnzChek fluorogenic substrate. inhibition, % at 5.17 µM. actives 0.059% (n = 340,000). AID 504411; in the data active = inhibition above about 34%;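 also: 0% = enzyme with vehicle and 100% = wells lacking enzyme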
rCAG RNA binder = binds r(CAG) RNA repeats | r(CAG) RNA repeat, TO-PRO-1 dye displacement fluorescence | inhibition, % at 3 µM | actives 1.3% (n = 370,000);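 active = inhibition above the plate cutoff, the mean of all test compounds on that plate plus 3 SD, cut at about 35% in these data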;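 also: 0% = DMSO alone and 100% = 100 µM mitoxantrone as full dye displacement; higher means more dye released from RNA so lower well fluorescence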
PRMT1 FP inh = PRMT1 (human) inhibition, primary screen | recombinant PRMT1, activity-based probe fluorescence polarization | inhibition, % at 2.79 µM | actives 1.3% (n = 370,000);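 active = inhibition above about 21% made by adding two undisclosed values, limit read from the data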
Target sequence (Q99873 whole entry, looked up): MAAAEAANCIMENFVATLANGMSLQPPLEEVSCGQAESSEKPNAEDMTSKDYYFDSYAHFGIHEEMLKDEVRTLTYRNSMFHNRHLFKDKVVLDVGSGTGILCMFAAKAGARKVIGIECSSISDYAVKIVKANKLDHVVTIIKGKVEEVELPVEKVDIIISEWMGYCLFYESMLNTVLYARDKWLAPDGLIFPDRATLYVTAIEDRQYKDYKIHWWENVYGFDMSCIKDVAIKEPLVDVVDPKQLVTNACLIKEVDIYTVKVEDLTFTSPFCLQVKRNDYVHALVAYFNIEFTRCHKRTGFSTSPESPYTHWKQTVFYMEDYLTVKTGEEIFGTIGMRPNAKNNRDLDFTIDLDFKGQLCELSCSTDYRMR
Numbers without * were called inactive; . = no result given; ! = a repeat was not active. Compounds with a hit are over-represented: about 3.2% of the library has one in this group of screens.

SMILES	ABHD4 inh	LEDGF integ inh	HTRA1 inh	DAGLB inh	rCAG RNA binder	PRMT1 FP inh
Cc1cccc(C)c1NC(=O)CN(C)C(=O)CSCc1c(C)noc1C	-9	4	2	0	2	-3
CCOC(=O)CSc1nc2sc3c(c2c(=O)n1-c1ccccc1)CCN(C(C)C)C3	-6	-1	-3	-2	-5	0
NC(=O)Cn1c(=O)n(Cc2ccco2)c(=O)c2c3c(sc21)CCCCC3	4	6	4	0	12	21*
Cc1sc2ccc3sccc3c2[n+]1C	-1	-3	3	2	-2	77*
COc1ccc(CNC(=O)c2ccc3c(c2)N(C)C(=O)CS3=O)cc1 (stereo unspecified)	4	3	4	-1	7	22*
COc1ccc(N(C)S(=O)(=O)c2cccc(C(=O)NCc3ccc(C)cc3)c2)cc1	-7	6	-31	0	-2	0
COc1cccc(CN2C(=O)C(C)Oc3ccccc32)c1 (stereo unspecified)	-7	2	-7	-4	-7	-3
CSc1ccc(C(=O)C2CCCN(Cc3cccc4nccnc34)C2)cc1 (stereo unspecified)	-9	3	2	-4	-2	-5
COc1ccc(C(=O)CN2C(=O)c3ccccc3C2=O)c(OC)c1	-1	0	-3	-2	-4	2
CC1(C)Cc2ccccc2/C(=C/C(=O)N2CCCCCC2)N1	5	-3	-1	1	-9	22*
Cc1cccc(-c2nc(=S)c3c(n2Cc2ccco2)CCCC3)c1	7	2	-13	4	4	8
CCCCc1cc(C(=O)Cc2ccccn2)c(O)cc1O	0	3	-3	-2	15	0
Cc1ccc(N2C(=O)CC(Sc3nc(C)cc(C)n3)C2=O)cc1 (stereo unspecified)	4	-1	-3	-2	-5	0
CC(C)(CO)C(O)C(=O)NCCC#N (stereo unspecified)	3	-1	-2	-1	-3	3
Cc1ccc(C2C3CN(C(C)C)CC=C3C(C#N)=C(N)C2(C#N)C#N)cc1 (stereo unspecified)	34*	4	3	-11	-14	40*
CC1CCCN(C(=O)CNC(=O)Cn2ccc3ccccc3c2=O)C1 (stereo unspecified)	-3	-2	2	-1	0	1
Cc1ccc(CSCCNS(=O)(=O)c2ccc(C)cc2)cc1	-12	-4	-16	-17	1	0
O=C(CSC1=NCCS1)Nc1ccccc1F	-7	0	-2	-5	3	22*
CC1(C)S[C@@H]2[C@H](NC(=O)[C@H](N)c3ccccc3)C(=O)N2[C@H]1C(=O)O	-8	52*!	0	-1	58*!	2
CC(=O)Nc1ccc(SC[C@H](C)CN2CC[C@H](C(C)(C)C)CCC2=O)cc1	-5	2	-10	2	0	24*
CCOC(=O)N1CCN(c2cc(NCCC(=O)O)c3c4c(onc24)-c2ccccc2C3=O)CC1	.	.	40*	19	.	.
O=C(CN(Cc1ccccc1)C(=O)CSc1nnc(COc2ccccc2)o1)NC1CCCC1	2	1	8	2	-2	0
O=c1cc(CSc2nnc(Nc3ccccc3F)s2)nc2sccn12	3	1	-2	-1	-3	-4
C=CCNC(=S)N/N=C(\C)c1cccc(OC)c1	9	2	1	-2	-1	0
O=C1C(Cl)=C(N2CCOCC2)C(=O)N1c1cccc(C(F)(F)F)c1	6	2	-28	7	-2	22*
SMILES	ABHD4 inh	LEDGF integ inh	HTRA1 inh	DAGLB inh	rCAG RNA binder	PRMT1 FP inh
O=C(N/N=C/c1cccnc1)c1cc(-c2cccs2)nc2ccccc12	-5	1	-15	-3	3	2
O=C1CNC(=O)/C(=C/c2ccco2)N1	10	8	2	-1	-3	23*
O=C1NN(c2ccc(F)c(Cl)c2)C(=O)/C1=C\c1cccc(OC(=O)c2cccs2)c1	32*	8	35	28	90*	24*
CCOC(=O)NC1(Nc2cccc(Cl)c2)Oc2ccccc2O1	32*	4	21	-2	9	19
Nc1cc(=O)[nH]c(SCC(=O)Nc2ccc3c(c2)CCC3)n1	-10	-2	-13	2	11	7
COc1ccc(-c2c3c([nH]c(=S)c2C#N)CCC3)cc1	-2	2	-7	1	16	23*
CC(Sc1ccccc1)C(=O)NNC(=O)c1ccncc1 (stereo unspecified)	4	-4	-5	2	-2	21*
CC(=O)Nc1ccc(SCc2ncc(-c3ccccc3)o2)cc1	1	2	-12	0	-4	22*
CC(=O)Nc1ccc(SCC(=O)Nc2ccccc2-c2ccccc2)cc1	-5	-1	0	0	-7	7
COC(=O)[C@]12C[C@H](CC(=O)NCc3ccccc3)C(=O)N(Cc3ccc(Cl)cc3Cl)C1=C[C@H](COCc1ccccc1)O[C@@H]2C	-6	-5	.	.	12	0
O=C(NC(=S)NCc1ccc(Cl)cc1)c1ccco1	-4	1	-6	-4	1	-4
Cc1ccccc1N1CCN(C2CCCN(C(=O)c3csc(C(C)C)n3)C2)CC1 (stereo unspecified)	4	15*	5	-9	-12	0
Nc1c2c(nc3ccc(Br)cc13)N(c1ccccc1)CC2	12	0	2	7	16	23*
CCC(Cc1c(I)cc(I)c(N)c1I)C(=O)O (stereo unspecified)	-12	3	4	6	8	5
COC(=O)CCC(=O)OC1(C)C(=O)C2=CN(CCc3ccccn3)C(c3ccc(OC)cc3)=CC2=C(Br)C1=O (stereo unspecified)	.	.	37*	8	.	.
COc1cc(C(=O)Nc2scc(-c3ccccc3)c2C(=O)O)cc(OC)c1OC	-10	0	-1	6	49*	5
Oc1ccc2c(c1)C1CCCC1(N1CCOCC1)O2 (stereo unspecified)	34*	31*	-5	2	25	27*
Cc1nc2c(C(=O)NCCC3=CCCCC3)c[nH]n2c(=O)c1Cl	-31	3	-11	11	71*	5
COCc1nnc(NC(=O)c2cc3ccccc3o2)s1	-1	-2	2	0	5	0
CCn1c(SCC(=O)Nc2cc(C)nn2-c2ccccc2)nnc1-c1cccs1	2	0	4	0	-5	0
